Data reported in ChEMBL document CHEMBL1151777, “Quantitating the concentration of Py-Im polyamide-fluorescein conjugates in live cells” (Bioorg Med Chem Lett, 2008).
Activity calls are given as the source filed them. No cut-off for these calls is given here.

Experiments:
[1] = tested on: U-251; assay: Drug level in human U251 cells at 2 uM after 12 to 14 hrs flow cytometry; format: ADME, cell-based; conditions: u-251, 2 µM
Outline: (§1)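 Cells at 1.33×10^5 cells/mL grown 24 h, medium replaced, polyamide added at 0, 0.4, 2 or 10 μM final, 12-14 h at 37°C, 5% CO2. Washed, resuspended in HBSS at 5×10^5 cells/mL. 10,000 cells per sample read in the fluorescein channel. Fluorophores per cell interpolated from a linear curve of the five highest Rainbow bead peaks, then divided by a modeled nuclear volume of 1×10^-12 L (cylinder, radius 10 µm, height 5 µm).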

[2] = tested on: HeLa; assay: Drug level in human HeLa cells at 10 uM after 12 to 14 hrs flow cytometry; format: ADME, cell-based; outline: as §1
[3] = tested on: U-251; assay: Cytotoxicity against human U251 cells assessed as cell viability by trypan blue assay; format: functional
Outline: (§2)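 Following 12-14 h polyamide exposure (0, 0.4, 2 or 10 μM final) at 37°C, 5% CO2, cells were trypsinized, pelleted and resuspended in HBSS (no Mg2+/Ca2+, 2.5 mg/mL BSA, 10 mM HEPES, pH 7.0-7.2). Viability was checked by trypan blue staining before flow cytometry.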

[4] = tested on: HeLa; assay: Cytotoxicity against human HeLa cells assessed as cell viability by trypan blue assay; format: functional; outline: as §2
[5] = tested on: DNA; assay: Binding affinity to calf thymus DNA at 2 uM assessed as fluorescence enhancement by steady-state fluorimetry relative to control; format: nucleic-acid assay; conditions: Bos taurus
Outline: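 Sonicated calf thymus DNA serially diluted in supplemented medium (0 to 1000 μM bp), polyamide at 2 μM final. Excitation 490 nm, emission scanned 500-650 nm, 2 nm slits, room temperature. Enhancement taken as the DNA-bound fluorescence relative to the DNA-free emission.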

[6] = Drug uptake in nucleus of human U251 cells at 2 uM after 12 to 14 hrs by confocal microscopy in presence of calf thymus DNA; format: ADME, cell-based; conditions: u-251, 2 µM
Outline: (§3)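 Cells grown 24 h in glass-bottom dishes, then given 2 µM polyamide in fresh medium for 12-14 h at 37°C, 5% CO2, and imaged live with a 40× oil objective using fluorescein filters. Calibration standards were polyamide serial dilutions in medium with 500 μM bp sonicated calf thymus DNA. Nuclear concentration was interpolated from the linear calibration curve. At least three images per condition, at least ten cells per image; cell cycles unsynchronized.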

[7] = tested on: HeLa; assay: Drug level in human HeLa cells at 2 uM after 12 to 14 hrs flow cytometry; format: ADME, cell-based; outline: as §1
[8] = tested on: U-251; assay: Induction of nuclear localization in human U251 cells at 2 uM after 12 to 14 hrs by confocal laser scanning microscopy; format: functional, cell-based
Outline: (§4)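 Live cells were incubated 12-14 h at 37°C, 5% CO2 with 2 µM polyamide and imaged directly by confocal microscopy with fluorescein filters. Nuclear staining was scored qualitatively against medium fluorescence; a positive score means nuclear signal exceeds that of the medium.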

[9] = tested on: HeLa; assay: Inhibition of VEGF expression in human HeLa cells by quantitative RT-PCR; format: functional, cell-based
[10] = tested on: HeLa; assay: Drug level in human HeLa cells at 0.4 uM after 12 to 14 hrs flow cytometry; format: ADME, cell-based; outline: as §1
[11] = tested on: U-251; assay: Drug level in human U251 cells at 10 uM after 12 to 14 hrs flow cytometry; format: ADME, cell-based; conditions: u-251, 10 µM; outline: as §1
[12] = Drug uptake in nucleus of human HeLa cells at 2 uM after 12 to 14 hrs by confocal microscopy in presence of calf thymus DNA; format: ADME, cell-based; outline: as §3
[13] = tested on: HeLa; assay: Induction of nuclear localization in human HeLa cells at 2 uM after 12 to 14 hrs by confocal laser scanning microscopy; format: functional, cell-based; outline: as §4
[14] = Binding affinity to DNA 5'WTWCGW3' sequence
Outline: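 Labeled DNA equilibrated with polyamide 14-16 h at 22°C in 10 mM Tris-HCl, 10 mM KCl, 10 mM MgCl2, 5 mM CaCl2, pH 7.0, then cleaved with DNase I. Binding isotherms built from normalized theta values.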

[15] = tested on: U-251; assay: Drug level in human U251 cells at 0.4 uM after 12 to 14 hrs flow cytometry; format: ADME, cell-based; conditions: u-251, 0.4 µM; outline: as §1

Drug uptake [1]: 0.34 µM
Drug uptake [2]: 0.2 µM
fold change (FC) [5]: 14
Drug uptake [6]: 1.6 µM
Drug uptake [7]: 0.09 µM
Drug uptake [10]: 0.02 µM
Drug uptake [11]: 0.84 µM
Drug uptake [12]: 0.5 µM
Ka [14]: 3.8 ×10⁹ /M
Drug uptake [15]: 0.09 µM
SMILES: Cn1cc(NC(=O)c2cc(NC(=O)c3nc(NC(=O)c4cc(NC(=O)[C@H](N)CCNC(=O)c5nc(NC(=O)c6cc(NC(=O)c7cc(NC(=O)c8sccc8Cl)cn7C)cn6C)cn5C)cn4C)cn3C)cn2C)cc1C(=O)NCCC(=O)NCCCNC(=S)Nc1ccc(-c2c3ccc(=O)cc-3oc3cc(O)ccc23)c(C(=O)O)c1
Activity [3]: >95%
Activity [4]: >95%
Activity [8]: Active
Activity [9]: Active
Activity [13]: Active
